These results are taken from ChEMBL document CHEMBL3526004, “Interaction of silymarin flavonolignans with organic anion-transporting polypeptides” (Drug Metab Dispos, 2013).

Series [1] concerns the target T1, Solute carrier organic anion transporter family member 1B3 (Homo sapiens, UniProt Q9NPD5).
T1 sequence (Q9NPD5 whole entry): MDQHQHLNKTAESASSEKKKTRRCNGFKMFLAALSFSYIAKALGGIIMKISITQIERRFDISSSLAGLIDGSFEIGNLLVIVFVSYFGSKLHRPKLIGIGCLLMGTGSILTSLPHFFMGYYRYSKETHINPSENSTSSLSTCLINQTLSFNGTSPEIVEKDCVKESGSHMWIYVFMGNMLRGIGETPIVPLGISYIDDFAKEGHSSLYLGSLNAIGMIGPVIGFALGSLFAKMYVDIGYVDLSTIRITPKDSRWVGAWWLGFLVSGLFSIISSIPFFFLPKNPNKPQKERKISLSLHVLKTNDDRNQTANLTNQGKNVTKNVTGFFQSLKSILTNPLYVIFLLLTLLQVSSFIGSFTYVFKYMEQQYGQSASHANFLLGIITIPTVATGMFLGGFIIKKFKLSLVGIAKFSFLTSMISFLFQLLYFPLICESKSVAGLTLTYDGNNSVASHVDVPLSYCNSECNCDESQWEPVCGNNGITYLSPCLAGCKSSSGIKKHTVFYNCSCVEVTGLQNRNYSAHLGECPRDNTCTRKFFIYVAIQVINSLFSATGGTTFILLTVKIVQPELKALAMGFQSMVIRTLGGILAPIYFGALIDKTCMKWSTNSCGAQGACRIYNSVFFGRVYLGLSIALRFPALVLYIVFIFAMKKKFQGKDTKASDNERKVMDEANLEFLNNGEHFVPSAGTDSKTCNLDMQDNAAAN
The series is described as follows: Inhibition of OATP1B3 (unknown origin) expressed in HEK293 cells assessed as reduction of [3H]estradiol-17beta-glucuronide uptake at 10 uM after 3 mins by beta-counting. The class given is ADME, cell-based. As to conditions: hek293, 0.05 h; call rule not given here. An outline of the steps:
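Confluent cells were washed in PBS, then given 1 µM [3H]-E2 17G (OATP1B1, OATP1B3 HEK293) or 1 µM [3H]-E1S (OATP2B1 MDCKII) with 10 µM compound in HBSS pH 7.4 for 3 min at 37°C. Uptake into mock or parental cells was subtracted after protein normalization. Results are % vehicle, mean ± SD of at least three experiments in triplicate.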

For series [2], the target named is T1, Solute carrier organic anion transporter family member 1B3. Nature of the series: Inhibition of OATP1B3 (unknown origin) expressed in HEK293 cells assessed as reduction of [3H]estradiol-17beta-glucuronide uptake after 3 mins by beta-counting. It is filed as ADME, cell-based. In a few lines:
(§1)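 Transfected HEK293 (G418) or MDCKII (hygromycin B) cells were co-incubated with 0-100 µM compound and [3H]-E2 17G (1 µM, 0.25 µCi/ml; OATP1B1, OATP1B3) or [3H]-E1S (1 µM; OATP2B1) in HBSS pH 7.4, 3 min at 37°C. OATP-negative uptake was subtracted, and results expressed as % vehicle. Two experiments were run in duplicate. IC50 came from non-linear dose-response fits.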

Series [3] concerns the target T2, Solute carrier organic anion transporter family member 2B1 (Homo sapiens, UniProt O94956).
T2 sequence (O94956 whole entry): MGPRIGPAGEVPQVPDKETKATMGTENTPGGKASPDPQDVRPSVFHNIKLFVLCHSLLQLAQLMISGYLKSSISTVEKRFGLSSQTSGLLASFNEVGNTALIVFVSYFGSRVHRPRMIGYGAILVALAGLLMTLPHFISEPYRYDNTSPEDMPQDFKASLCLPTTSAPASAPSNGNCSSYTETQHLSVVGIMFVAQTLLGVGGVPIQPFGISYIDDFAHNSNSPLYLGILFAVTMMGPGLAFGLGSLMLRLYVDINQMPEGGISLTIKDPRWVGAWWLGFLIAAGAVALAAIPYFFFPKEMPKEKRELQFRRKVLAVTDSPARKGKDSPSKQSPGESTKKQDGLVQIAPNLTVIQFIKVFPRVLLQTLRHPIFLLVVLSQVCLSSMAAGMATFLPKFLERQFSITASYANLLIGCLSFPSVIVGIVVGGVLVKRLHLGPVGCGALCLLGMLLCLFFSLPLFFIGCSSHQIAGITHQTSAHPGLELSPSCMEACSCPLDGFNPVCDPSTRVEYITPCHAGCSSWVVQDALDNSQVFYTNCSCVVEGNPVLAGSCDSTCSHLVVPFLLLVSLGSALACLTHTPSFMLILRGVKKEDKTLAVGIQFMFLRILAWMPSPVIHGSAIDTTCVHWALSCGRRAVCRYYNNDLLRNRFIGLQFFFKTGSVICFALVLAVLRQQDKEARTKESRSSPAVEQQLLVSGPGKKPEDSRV
The series is described as follows: Inhibition of OATP2B1 (unknown origin) expressed in MDCK2 cells assessed as reduction of [3H]estrone-3-sulfate uptake after 3 mins by beta-counting. The class given is ADME, cell-based, MDCK-II. In a few lines: as §1

A further series relates to Plasma. Nature of the series: Plasma concentration in patient with chronic noncirrhotic HCV at 420 to 700 mg administered 3 times per day. It is filed as ADME, cell-free. As to conditions: human.
The nature of series [4]: Residual OATP-mediated [3H]estradiol-17beta-glucuronide uptake in sandwich-cultured human hepatocytes at 100 uM after 8 days by beta-counting.
Series [5] in a line: Inhibition of OATP-mediated [3H]estradiol-17beta-glucuronide uptake in sandwich-cultured human hepatocytes at 100 uM after 8 days by beta-counting. The class given is ADME, cell-based, Hepatocyte. In a few lines:
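Hepatocytes were overlaid with Matrigel (0.25 mg/ml) on day 1 and cultured to day 8 in ITS/0.1 µM dexamethasone medium, changed daily. Uptake of [3H]-E2 17G (1 µM, 1 min) or [3H]-rosuvastatin (0.5 µM, 1.5 min) was run at 37°C in HBSS with compound or vehicle. The BSP (100 µM) accumulation was subtracted, and the OATP-mediated uptake was expressed as % vehicle, normalized to BCA protein and corrected with cell-free wells.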

Usually IC50 stands for the point on the concentration scale where inhibition reaches its midpoint. For orientation: residual activity means the activity still measured, relative to the control. Higher therefore signals much activity left. Consider `COc1cc([C@H]2Oc3cc([C@H]4Oc5cc(O)cc(O)c5C(=O)[C@@H]4O)ccc3O[C@@H]2CO)ccc1O` [SILYBIN A], for which, in series [1], the “inhibition (INH)” value was “Active”. For the same compound, the IC50 was determined as 2.7 µM in series [2] and 4.5 µM in series [3]. For the same compound, the concentration in the series on Plasma is 4.2 µM. In series [4], the residual activity is reported as 58%.
For `COc1cc([C@@H]2Oc3cc([C@H]4Oc5cc(O)cc(O)c5C(=O)[C@@H]4O)ccc3O[C@H]2CO)ccc1O` [SILYBIN B], the IC50 in series [2] came out at 5 µM; in series [3] it was 0.8 µM. For the same compound, the “inhibition (INH)” value in series [5] is “Active”.
